The record followed here is ChEMBL document CHEMBL1134306, “New antimitotic agents with activity in multi-drug-resistant cell lines and in vivo efficacy in murine tumor models” (J Med Chem, 2001).

In one data set the test system is HCT-15. Briefly: Effective dose against HCT-15 cell line. It counts as functional. To be noted: Homo sapiens, read-out: ED50 (the source's name). An outline of the steps:
(§1)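 HCT-15 (MDR+) or NCI-H460 (MDR−) cells in growth medium treated with compounds over a range of concentrations for 48 h. Cells then trypsinized and counted per well with a Coulter counter. ED50 derived from cell number. Compounds at 1 μM or below were retested in both lines. Values reported as mean ± SD.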

For another data set, the system named is NCI-H460. Briefly: Effective dose against NCI-H460 cell line. Format: functional. As to conditions: Homo sapiens, read-out: ED50 (the source's name). An outline of the steps: as §1
The nature of data set [1]: (§2) Maximum plasma concentration following intravenous dosing, tested in vivo in mice. Further details: route intravenous. To be noted: mouse, plasma. Format: ADME, organism-based.
Data set [2] in a line: Time to maximum plasma concentration following oral dosing, tested in vivo in mice. As to conditions: mouse, plasma.
Data set [3] in a line: (§3) Half-life following intravenous dosing, tested in vivo in mice. It counts as ADME, organism-based. To be noted: mouse.
Data set [4] is described as follows: Integrated compound concentration with respect to time following oral dosing, tested in vivo in mice. Format: ADME, organism-based. To be noted: mouse.
Data set [5] can be described thus: (§4) Area under the curve following intravenous dosing, integrated compound concentration with respect to time, tested in vivo in mice. To be noted: mouse. It counts as ADME, organism-based.
Data set [6] can be described thus: Volume of distribution following intravenous dosing, tested in vivo in mice. It counts as ADME, organism-based. As to conditions: mouse, read-out: Vc.
Data set [7] in a line: Oral bioavailability in mouse. It counts as ADME, organism-based. As to conditions: in vivo.
For data set [8], the system named is Mus musculus. The description is as §2. To be noted: in vivo. Further details: route intravenous. It counts as ADME, organism-based.
Data set [9] deals with Mus musculus. Briefly: Time to maximum plasma concentration following oral dosing, tested in vivo in mice. As to conditions: in vivo.
Data set [10] relates to Mus musculus. Described as §3. Format: ADME, organism-based.
Data set [11] relates to Mus musculus. Described as §4. Format: ADME, organism-based.

For `COc1cc(C2OC(c3ccc(N(C)C)cc3)=NN2C=O)cc(OC)c1OC` (configuration not stated), the EC50 in the data set on HCT-15 was 0.096 µM; in the data set with NCI-H460, 0.12 µM.

Take `COC(=O)c1c(OC)cc(C2OC(c3ccc(N)c(C)c3)=NN2C(C)=O)cc1OC` (configuration not stated): the values for the EC50 with HCT-15 and with NCI-H460 were 0.28 µM and 0.51 µM, respectively.

For `COC(=O)N1N=C(c2ccc(N(C)C)cc2)OC1c1cc(OC)c(OC)c(OC)c1` (configuration not stated), the EC50 in the data set with HCT-15 came to 40 µM; in the data set with NCI-H460 it was 106 µM.

For the molecule `CC(=O)N1N=C(c2ccc(N(C)C)cc2)OC1c1cc(C)c(C)c(C)c1` (configuration not stated), the EC50 came out at 1.5 µM in the data set on HCT-15 and 5.7 µM in the data set with NCI-H460.

For the molecule `COc1cc(C2OC(c3ccc(N(C)C)cc3)=NN2C(=O)CN=[N+]=[N-])cc(OC)c1OC` (configuration not stated), the EC50 came out at 0.15 µM in the data set on HCT-15 and 0.53 µM in the data set on NCI-H460.

`COc1ccc(C2=NCC(c3cc(OC)c(OC)c(OC)c3)O2)cc1N` (configuration not stated): the EC50 is 0.082 µM in the data set with HCT-15 and 0.073 µM in the data set with NCI-H460.

Take `CCCCNC(=O)c1c(OC)cc(C2OC(c3ccc(N)c(C)c3)=NN2C(C)=O)cc1OC` (configuration not stated): the EC50 was determined as 178 µM with HCT-15 and 60 µM in the data set on NCI-H460.

Regarding `COc1cc(C2OC(c3ccc(N(C)C)cc3)=NN2C(=O)CN)cc(OC)c1OC` (configuration not stated), the values for the EC50 with HCT-15 and in the data set with NCI-H460 were 0.65 µM and 0.66 µM, respectively.

Regarding `COc1cc(C2OC(c3ccc(N(C)C)cc3)=NN2C(=O)CNC=O)cc(OC)c1OC` (configuration not stated), the results for the EC50 in the data set on HCT-15 and with NCI-H460 were 0.035 µM and 0.04 µM, respectively.

In the case of `COc1cc(C2CN=C(c3ccc4c(c3)CCN4C)O2)cc(OC)c1OC` (configuration not stated), the EC50 was found to be 0.61 µM with HCT-15 and 0.82 µM in the data set on NCI-H460.

For `CCOC(=O)C(=O)N1N=C(c2ccc(N(C)C)cc2)OC1c1cc(OC)c(OC)c(OC)c1` (configuration not stated), the EC50 in the data set on HCT-15 was found to be 45 µM; in the data set with NCI-H460, 33 µM.

With `COc1cc(C2OC(c3ccc(N(C)C)cc3)=NN2C(C)=O)cc(OC)c1OC(C)=O` (configuration not stated), the results for the EC50 with HCT-15 and in the data set with NCI-H460 were 78 µM and 13 µM, respectively.

For the molecule `COc1cc(C2CN=C(c3ccc4nc(O)oc4c3)O2)cc(OC)c1OC` (configuration not stated), the EC50 in the data set with HCT-15 worked out at 4.3 µM; in the data set with NCI-H460, 72 µM.

Turning to `COc1cc(C2CN=C(c3ccc4c(c3)CCCN4C)O2)cc(OC)c1OC` (configuration not stated), the EC50 came to 0.66 µM with HCT-15 and 0.32 µM with NCI-H460.

As to `COc1cc(C2OC(c3ccc(N(C)C)cc3)=NN2C(=O)CO)cc(OC)c1OC` (configuration not stated), the EC50 was 0.026 µM with HCT-15 and 0.043 µM in the data set with NCI-H460.

Take `COc1cc(C2OC(c3ccc(N)c(C)c3)=NN2C(C)=O)cc2c1OCO2` (configuration not stated): the EC50 in the data set on HCT-15 came to 0.62 µM; with NCI-H460 it was 0.63 µM.

Take `COc1cc(-c2nnc(-c3ccc(N(C)C)cc3)s2)cc(OC)c1OC`: the EC50 was determined as 231 µM in the data set on HCT-15 and 1000 µM in the data set with NCI-H460.

Regarding `COc1ccc(C2OC(c3ccc(N(C)C)cc3)=NN2C(C)=O)cc1OC` (configuration not stated), the EC50 with HCT-15 is 8.2 µM; in the data set on NCI-H460 it was 5.1 µM.

`COc1cc(C2OC(c3ccc(N(C)C)cc3)=NN2C(=O)CN(C)C)cc(OC)c1OC` (configuration not stated): the EC50 is 80 µM in the data set on HCT-15 and 74 µM in the data set with NCI-H460.

For the molecule `COc1cc(-c2cc(-c3ccc(N)c(C)c3)nn2C(C)=O)cc(OC)c1OC`, the EC50 in the data set on HCT-15 was found to be 365 µM; in the data set with NCI-H460 it was 1000 µM.

As for `COc1cc(OC)c(C2OC(c3ccc(N)c(C)c3)=NN2C(C)=O)cc1OC` (configuration not stated), the EC50 with HCT-15 turned out to be 198 µM; in the data set with NCI-H460, 1000 µM.

On to `COc1cc(C2OC(c3ccccc3N(C)C)=NN2C(C)=O)cc(OC)c1OC` (configuration not stated), for which the EC50 in the data set with HCT-15 was 65 µM; in the data set with NCI-H460, 109 µM.

For the molecule `COc1cc(C2CN=C(c3ccc(C)c(N)c3)O2)cc(OC)c1OC` (configuration not stated), the EC50 with HCT-15 amounted to 0.082 µM; in the data set on NCI-H460, 0.063 µM.

As to `COc1cc(-c2nnc(-c3ccc(N(C)C)cc3)o2)cc(OC)c1OC`, the EC50 in the data set on HCT-15 was found to be 92 µM; in the data set with NCI-H460 it was 106 µM.

The term Cmax denotes the highest concentration seen after dosing. The Tmax is the time from dosing to the highest level. Broadly, the half-life is how long it takes for the measured level to halve. In general, AUC refers to the area under the concentration-time curve, a measure of exposure. Broadly, the bioavailability is the share of a dose that reaches the circulation, judged against a reference dose that is usually intravenous. With `COc1cc(C2CN=C(c3ccc(N(C)C)cc3)O2)cc(OC)c1OC` (configuration not stated), the EC50 in the data set with HCT-15 amounted to 0.12 µM; in the data set with NCI-H460, 0.35 µM. For the same molecule, the Cmax in data set [1] was 891 ng/mL. Further, the Tmax in [2] worked out at 54 min. In addition, in data set [3], the half-life is 48 min. In addition, the AUC in data set [4] came out at 1660 ng·h/mL; in data set [5], 3410 ng·h/mL. The Vd in [6] came to 3.3 L/kg. Also, in data set [7], the bioavailability came to 49%.

Take `COc1cc(C2OC(c3ccc(N(C)C)cc3)=NN2C(=O)COC(C)=O)cc(OC)c1OC` (configuration not stated): the EC50 amounted to 0.019 µM in the data set with HCT-15 and 0.072 µM with NCI-H460.

Regarding `CC(=O)O[C@H]1C(=O)[C@@]2(C)[C@H]([C@H](OC(=O)c3ccccc3)[C@]3(O)C[C@H](OC(=O)[C@H](O)[C@@H](NC(=O)c4ccccc4)c4ccccc4)C(C)=C1C3(C)C)[C@]1(OC(C)=O)CO[C@@H]1C[C@@H]2O` [PACLITAXEL], the EC50 with HCT-15 worked out at 0.54 µM; in the data set on NCI-H460, 0.015 µM.

With `COc1cc(C2SC(c3ccc(N(C)C)cc3)=NN2C(C)=O)cc(OC)c1OC` (configuration not stated), the EC50 turned out to be 0.61 µM in the data set with HCT-15 and 0.35 µM in the data set on NCI-H460.

For the molecule `COc1cc(C2COC(c3ccc(N(C)C)cc3)O2)cc(OC)c1OC` (configuration not stated), the EC50 in the data set with HCT-15 amounted to 2.4 µM; in the data set with NCI-H460, 8.3 µM.

For the molecule `COc1cc(C2OC(c3ccc(N)c(C)c3)=NN2C(C)=O)cc(OC)c1OC` (configuration not stated), the EC50 in the data set on HCT-15 stood at 0.042 µM; with NCI-H460, 0.059 µM. Besides, the Cmax with Mus musculus [8] was determined as 59 ng/mL. The same molecule gave a T max in the data set with Mus musculus [9] of 102 min. Moreover, the T1/2 with Mus musculus [10] amounted to 66 min. Also, the AUC in [4] is 147 ng·h/mL; in the data set on Mus musculus [11], 2109 ng·h/mL. For the same molecule, the Vd in data set [6] was determined as 2.2 L/kg. The molecule also displayed a bioavailability in data set [7] of 7%.

As for `COc1cc(C2OC(c3ccc(N(C)C)cc3)=NN2C(=O)CNC(C)=O)cc(OC)c1OC` (configuration not stated), the EC50 with HCT-15 is 0.18 µM; in the data set with NCI-H460, 0.48 µM.

For the molecule `COc1cc(OC)c(C2OC(c3ccc(N(C)C)cc3)=NN2C(C)=O)c(OC)c1` (configuration not stated), the EC50 in the data set on HCT-15 stood at 71 µM; in the data set on NCI-H460, 40 µM.

`COc1cc(C2OC(c3cccc(N(C)C)c3)=NN2C(C)=O)cc(OC)c1OC` (configuration not stated): the results for the EC50 in the data set on HCT-15 and in the data set on NCI-H460 were 0.16 µM and 0.26 µM, respectively.

Take `COc1cc(C2OC(c3ccc(N(C)C)cc3)=NN2C(C)=O)cc(OC)c1OC` (configuration not stated): the EC50 was 0.033 µM in the data set with HCT-15 and 0.044 µM in the data set with NCI-H460. In the data set on Mus musculus [8], this molecule yielded a Cmax of 113 ng/mL. For the same molecule, the T max in the data set on Mus musculus [9] is 24 min. This molecule also came in with a T1/2 in the data set on Mus musculus [10] of 66 min. In addition, the AUC in data set [4] worked out at 155 ng·h/mL; in the data set on Mus musculus [11], 3170 ng·h/mL. For the same molecule, the Vd in data set [6] worked out at 3.3 L/kg. The same molecule had a bioavailability in data set [7] of 4.9%.

Turning to `COc1cc(C2CN=C(c3ccc4[nH]ccc4c3)O2)cc(OC)c1OC` (configuration not stated), the EC50 in the data set with HCT-15 turned out to be 0.097 µM; in the data set with NCI-H460, 0.116 µM.

As to `COc1ccc(C2OC(c3ccc(N(C)C)cc3)=NN2C(C)=O)c(OC)c1OC` (configuration not stated), the EC50 came out at 7.5 µM with HCT-15 and 6.8 µM in the data set on NCI-H460.

For `COc1cc(C2CN=C(c3ccc4c(ccn4C)c3)O2)cc(OC)c1OC` (configuration not stated), the EC50 in the data set with HCT-15 came out at 0.018 µM; in the data set with NCI-H460, 0.028 µM. The Cmax in data set [1] is 799 ng/mL. Moreover, the time of peak concentration (Tmax) in data set [2] stood at 24 min. In addition, the half-life in [3] is 114 min. Further, the AUC turned out to be 1780 ng·h/mL in data set [4] and 5120 ng·h/mL in data set [5]. Besides, the Vd in data set [6] worked out at 1.4 L/kg. The molecule further had a bioavailability in data set [7] of 35%.
